CHOP inhibitor: blocks CHOP induction under ER stress. CHO-K1 CHOP-promoter luciferase, tunicamycin-induced, 15-18 h. inhibition, % at 10 µM. hit rate 3.8% among 220,000;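 active means compounds that reduced the stress-induced luciferase reporter signal by more than about 70% of percent inhibition, limit read from the data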;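 further: 0% = tunicamycin plus vehicle and 100% = wells without tunicamycin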
V-ATPase pHluor: yeast V-ATPase proton transport regulation by pHLuorin | S. cerevisiae, pHLuorin cytosolic pH fluorescence | response, % at 10 µM | hit rate 0.37% among 350,000 | AID 504577; in the data active means response mostly above about 7.3%, no sharp cut-off; inactive means mostly below about 5.4%; further: actives read high
CHOP UPR activ: apoptotic UPR (CHOP) activation | hit rate 0.34% among 330,000 | CHO-CHOP luciferase reporter, luminescence; percent of tunicamycin response over DMSO baseline | activation, % at 10 µM;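 active means at 10 µM dose, activation of 40% or more, normalized to positive control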;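 further: 100% = tunicamycin at 10 µg/mL and 0% = DMSO alone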
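System: CHO-CHOP luciferase reporter cell line | Buffer or medium: F12 medium containing 10% fetal bovine serum | Doses: One dose, 10 µM in 0.5% DMSO | Times: 6 h compound exposure at 37 °C after overnight seeding | Signal: Luciferase luminescence | Read-out: % activation vs tunicamycin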
XBP1 UPR activ: activators of adaptive arm of unfolded protein response (XBP1) | AID 463104 | CHO-XBP1 luciferase reporter, IRE1-XBP1 UPR activation, luminescence; percent of tunicamycin response, DMSO as zero | activation, % at 20 µM | hit rate 0.33% among 330,000;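 active means versus positive control, 20 µM dose yields 30% or more activation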;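 further: 100% = tunicamycin at 10 µg/mL and 0% = DMSO only wells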
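Material: CHO cell line with stable XBP1 luciferase reporter; buffer or medium: F12 medium containing 10% fetal bovine serum; compound: single point, 20 µM final compound, 1% DMSO; incubation: 6 h treatment, 37 °C; measured by: glow luminescence from Steady-Glo reagent; evaluation: activation, % of tunicamycin; control set: tunicamycin high, DMSO low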
Tb MetRS inh: Trypanosoma brucei MetRS inhibition; purified T. brucei MetRS, ATP depletion, Kinase-Glo luminescence; inhibition, % at 11.9 µM; hit rate 0.4% among 360,000;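 active means inhibition above a per-plate cutoff of the control wells' mean inhibition plus 3 SD, cut at about 5.5% in these data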;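 further: 0% = DMSO wells median and 100% = median of wells with control inhibitor compound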
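Measured by: Kinase-Glo luciferase luminescence reporting remaining unconsumed ATP. Material: purified T. brucei MetRS enzyme. Doses: 11.9 µM compound single dose, 0.9% DMSO. Medium: HEPES buffer containing pyrophosphatase, BSA, spermine, DTT. Times: 15 min preincubation, 2 h reaction, all 25 °C. Reagent: methionine, ATP and bulk E. coli tRNA.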
UPR CHOP confirm: apoptotic UPR (CHOP) activation, confirmed; hit rate 64% among 1,000; shares compounds with CHOP UPR activ; CHO-CHOP cells, CHOP-luciferase reporter luminescence; percent of tunicamycin response, DMSO as zero; activation, % at 10 µM; AID 463112; in the data active means activation above about 33%;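 further: 0% = DMSO wells and 100% = tunicamycin 10 µg/mL wells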
* = called active by the depositor; x = not tested or not shown. The full list was thinned out, with hits kept by preference.

SMILES	CHOP inhibitor	V-ATPase pHluor	CHOP UPR activ	XBP1 UPR activ	Tb MetRS inh	UPR CHOP confirm
O=C(CSCc1nc2scc(-c3cccs3)c2c(=O)[nH]1)Nc1ccccn1	x	3	0	-1	0	x
C[C@@H]1CN([C@H](C)CO)C(=O)c2cc(NC(=O)Nc3ccc(C(F)(F)F)cc3)ccc2O[C@H]1CN(C)Cc1ccc(Cl)c(Cl)c1	x	-2	184*	19	-1	60*
Cc1ccc(Sc2nc3ccc(C)cn3c(=O)c2/C=N/O)cc1	45	-1	52*	10	-1	0
CC(C)CCN1CCN(Cc2cccc(C(F)(F)F)c2)CC1CCO (stereo not drawn)	37	0	0	-1	-1	x
CC1(C(=O)NCCCN2CCCC2=O)CCN1CCc1ccccc1 (stereo not drawn)	x	x	x	x	0	x
C/C(=N\NC(=O)c1ccncc1)c1cc2ccccc2o1	9	0	115*	2	0	1
Cc1ccc(NC(=O)c2ccc(Cl)c(N3C(=O)C=CC3=O)c2)cc1	43	0	88*	-4	-1	3
COc1ccc(CC2=CC(=O)c3ccccc3C2=O)cc1	x	-3	187*	-7	-2	191*
CCCCCCCCN1C(=O)[C@H](CC(=O)N2CCN(C(=O)C3CC3)CC2)C[C@@]2(C(=O)OC)CC(C)(C)CC=C12	x	x	x	x	-1	x
O=C1c2cccc3c([N+](=O)[O-])ccc(c23)C(=O)N1CCc1ccccn1	-51	-34	58*	9	0	24
Cc1ccc(C(=O)/C=C/C(=O)c2ccc(C)cc2)cc1	106*	3	139*	-7	0	370*
Cc1ccc(C(=O)Sc2cccccc2=O)cc1	x	7	112*	0	-1	17
COc1cc(NC(=O)c2cccs2)c(C(=O)OCC(=O)c2cc(C)n(-c3ccc(F)cc3)c2C)cc1OC	48	2	-4	-6	-1	x
CCN=c1scc(C)n1/N=C/c1cc(Br)c(O)c(Br)c1	29	-2	-1	2	0	x
CCCN(CCC)C(=O)C(c1ccccc1)C1(O)CCCCC1 (stereo not drawn)	x	0	x	x	0	x
CC(Cc1ccc(O)c(O)c1)C(C)Cc1ccc(O)c(O)c1 (stereo not drawn)	x	x	83*	-2	x	23
C/C(=N/NC(=O)CCC(=O)Nc1ccc(Br)cc1)c1ccc(Br)cc1	x	2	1	3	0	x
C/C(=N\NC(=O)c1cc(O)ccc1O)c1cccc(NC(=O)c2ccc(Cl)cc2)c1	x	0	72*	11	1	5
CCOc1cc(/C=N/NC(N)=O)cc(Br)c1OCc1ccccc1F	68	-2	4	2	-1	x
CCc1cccc2sc(N3CCN(C(=O)c4ccc([N+](=O)[O-])o4)CC3)nc12	x	0	157*	-3	0	141*
Cc1ccc(/C=C/C(=O)c2ccc([N+](=O)[O-])o2)cc1	x	x	189*	-4	x	135*
CN1CCN(CC#CCn2c3ccccc3c3ccccc32)CC1	-9	8	2	1	1	x
O=C(/C=C/Sc1ccccc1)c1ccccc1	50	2	79*	-3	-1	99*
Cc1ccccc1-c1n[nH]c(=S)n1/N=C/c1c(C)nn(-c2ccccc2)c1C	30	2	-1	2	1	x
CCCCC(CC)CN=C(N)NC(N)=NCCCCCCN=C(N)NC(N)=NCC(CC)CCCC (stereo not drawn)	x	84*	54*	1	1	38*
SMILES	CHOP inhibitor	V-ATPase pHluor	CHOP UPR activ	XBP1 UPR activ	Tb MetRS inh	UPR CHOP confirm
CCOc1ccc(/C=C/C(=O)OCC(=O)NCCc2ccc(OCC)c(OCC)c2)cc1OC	x	0	-1	-5	0	x
CC(C)S(=O)(=O)N1CCCC(c2cc(C(=O)NCc3ccccc3)no2)C1 (stereo not drawn)	x	x	x	x	0	x
c1ccc(-c2csc3ncnc(N4CCOCC4)c23)cc1	35	5	-1	-3	0	x
O=C(C[C@H]1C[C@H](C(=O)N2CCCCC2)[C@@]2(CCc3ccccc3)c3[nH]c4ccc(Cl)cc4c3CCN2C1=O)NCCN1CCOCC1	x	-2	52*	-5	0	0
CC1=CC(=O)C=C(C)C1=NOC(=O)c1cccc([N+](=O)[O-])c1	-69	-2	46*	1	0	5
CC(C)C[C@H](NC(=O)c1nc[nH]c1C(=O)NCC(=O)OCc1ccccc1)C(=O)OC(C)(C)C	x	-10	-2	2	0	x
CCOC(=O)c1c(-c2ccc(-c3ccccc3)cc2)csc1NC(=O)CNCCN(C)C	x	3	42*	10	-1	119*
O=C(N/N=C/c1cccc2ccccc12)c1cccnc1	x	1	1	-3	-1	x
COC(=O)C1CCN(Cc2c(C(=O)N3C[C@@H](C)O[C@@H](C)C3)nc3ccc(Cl)cn23)CC1	x	0	0	-2	0	x
CC1=NN(c2cccc(C(=O)O)c2)C(=O)/C1=C\C=C/c1ccccc1	93*	x	95*	-3	-2	130*
Cn1c(SCC(=O)c2ccc(F)cc2)nc2cccnc21	51	2	0	-1	0	x
CCCCCCCCN1C(=O)[C@H](CC(=O)N2CCN(C(=O)C3CC3)CC2)C[C@@]2(C(=O)OCC)CCCC=C12	x	x	x	x	0	x
Clc1ccc(-n2nnnc2Sc2ncnc3sccc23)cc1	x	-3	89*	-9	-1	112*
O=C(NCc1cccnc1)/C(=C/c1ccc(-c2ccc(Cl)cc2)o1)S(=O)(=O)c1ccccc1	104*	10	136*	-5	-1	91*
CCOC(=O)C1=C(COc2ccc(F)cc2Cl)NC(=O)NC1c1cc(C)ccc1C (stereo not drawn)	61	-2	1	6	0	x
Oc1ccc(-c2cn3c(n2)SCC3)cc1O	-3	-1	52*	0	1	2
[O-][n+]1c(/C=C/c2ccccc2)ccc2ccccc21	x	8	127*	2	0	-5
COC(=O)C(C(=O)Nc1ccccc1C)C1CCCCCC1 (stereo not drawn)	11	-1	-2	-4	-1	x
COc1ccc(NC(=O)C2c3ccccc3OCC(=O)N2CCc2ccccc2)cc1 (stereo not drawn)	x	x	x	x	0	x
Clc1ccc(-n2nnnc2-c2cnc3ccc(Cl)cc3c2-c2ccccc2)cc1	20	-2	1	5	0	x
C/C(=N\NC(=O)C(c1ccccc1)c1ccccc1)c1ccccn1	53	0	80*	-1	-1	51*
Cc1ccc(NC(=S)N2CCN(S(=O)(=O)c3ccc(F)cc3)CC2)cc1	x	1	-2	-9	0	x
CCn1c(-c2ccccc2)c(C(=O)CCl)c2ccccc21	105*	3	77*	7	0	110*
CSC(=S)N/N=C(\C)c1ccccc1	-122	3	109*	2	0	79*

Screens from PubChem BioAssay.
